Laboratory results taken from ChEMBL document CHEMBL2062453, “Lead optimization through VLAK protocol: new annelated pyrrolo-pyrimidine derivatives as antitumor agents” (2012).

Legend:
Type in all cases: functional
RPMI-8226 = experiment: Cytotoxicity against human RPMI8226 cells after 48 hrs by SRB assay; details: RPMI-8226, 48 h; for TGI: read-out: pTGI (converted)
Summary of the method: (§1)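 Five-dose screen, 10-fold or ½-log dilutions, compound stock in DMSO. Cells were in RPMI 1640 with 5% FBS and 2 mM glutamine at 5000–40,000 cells/well, preincubated 24 h, 37 °C, 5% CO₂, with a time-zero plate TCA-fixed. After 48 h drug exposure, cells were TCA-fixed and stained with 0.4% SRB, read at 515 nm. GI50, TGI and LC50 were derived from time-zero, control and test absorbances.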

SW-620 = experiment: Cytotoxicity against human SW620 cells after 48 hrs by SRB assay; details: SW-620, 48 h; for TGI: read-out: pTGI (converted)
Summary of the method: (§2)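 NCI 60-panel five-dose screen. Cells in RPMI 1640 with 5% FBS and 2 mM glutamine, plated at 5000–40,000 cells/well and preincubated 24 h at 37 °C under 5% CO2. Five 10-fold or half-log dilutions were added from a DMSO stock for 48 h. Cells were TCA-fixed (SR settled cells: 16% final), SRB-stained and read at 515 nm. GI50 was taken where (Ti−Tz)/(C−Tz)×100 = 50.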

SK-MEL-2 = experiment: Cytotoxicity against human SK-MEL-2 cells after 48 hrs by SRB assay; details: SK-MEL-2, 48 h; for TGI: read-out: pTGI (converted); summary of the method: as §1
CAKI-1 = experiment: Cytotoxicity against human Caki1 cells after 48 hrs by SRB assay; details: CAKI-1, 48 h; for TGI: read-out: pTGI (converted)
Summary of the method: (§3)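 NCI 60-cell five-dose screen. Cells grown in RPMI 1640 with 5% FBS and 2 mM glutamine, plated at 5000–40,000 cells/well, and preincubated 24 h at 37 °C in 5% CO2. Time-zero plates fixed with TCA. Five serial dilutions of DMSO stock added, then 48 h exposure. TCA fixation, 0.4% SRB staining, absorbance read at 515 nm. GI50 from [(Ti−Tz)/(C−Tz)]×100 = 50.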

Malme-3M = experiment: Cytotoxicity against human MALME-3M cells after 48 hrs by SRB assay; details: for TGI: read-out: pTGI (converted); summary of the method: as §3
OVCAR-8 = experiment: Cytotoxicity against human OVCAR8 cells after 48 hrs by SRB assay; details: OVCAR-8, 48 h; for TGI: read-out: pTGI (converted); summary of the method: as §1
BT-549 = experiment: Cytotoxicity against human BT549 cells after 48 hrs by SRB assay; details: BT-549, 48 h; for TGI: read-out: pTGI (converted); summary of the method: as §3
SN12C = experiment: Cytotoxicity against human SN12C cells after 48 hrs by SRB assay; details: for TGI: read-out: pTGI (converted); summary of the method: as §1
UO-31 = experiment: Cytotoxicity against human UO31 cells after 48 hrs by SRB assay; details: UO-31, 48 h; for TGI: read-out: pTGI (converted); summary of the method: as §2
Hs-578T = experiment: Cytotoxicity against human Hs578T cells after 48 hrs by SRB assay; details: for TGI: read-out: pTGI (converted); summary of the method: as §3
T47D = experiment: Cytotoxicity against human T47D cells after 48 hrs by SRB assay; details: for TGI: read-out: pTGI (converted); summary of the method: as §2
M14 = experiment: Cytotoxicity against human M14 cells after 48 hrs by SRB assay; details: M14, 48 h; for TGI: read-out: pTGI (converted); summary of the method: as §3
OVCAR-5 = experiment: Cytotoxicity against human OVCAR5 cells after 48 hrs by SRB assay; details: OVCAR-5, 48 h; for TGI: read-out: pTGI (converted); summary of the method: as §1
A549 = experiment: Cytotoxicity against human A549 cells after 48 hrs by SRB assay; details: A549, 48 h; for TGI: read-out: pTGI (converted); summary of the method: as §3
786-0 = experiment: Cytotoxicity against human 786-0 cells after 48 hrs by SRB assay; details: 786-0, 48 h; for TGI: read-out: pTGI (converted); summary of the method: as §3
HT-29 = experiment: Cytotoxicity against human HT-29 cells after 48 hrs by SRB assay; details: HT-29, 48 h; for TGI: read-out: pTGI (converted); summary of the method: as §3
SK-MEL-28 = experiment: Cytotoxicity against human SK-MEL-28 cells after 48 hrs by SRB assay; details: SK-MEL-28, 48 h; for TGI: read-out: pTGI (converted); summary of the method: as §1
LOX IMVI = experiment: Cytotoxicity against human LOXIMVI cells after 48 hrs by SRB assay; details: for TGI: read-out: pTGI (converted); summary of the method: as §3
NCI-H322M = experiment: Cytotoxicity against human NCI-H322M cells after 48 hrs by SRB assay; details: for TGI: read-out: pTGI (converted); summary of the method: as §1
OVCAR-3 = experiment: Cytotoxicity against human OVCAR3 cells after 48 hrs by SRB assay; details: OVCAR-3, 48 h; for TGI: read-out: pTGI (converted); summary of the method: as §1
PC-3 = experiment: Cytotoxicity against human PC3 cells after 48 hrs by SRB assay; details: PC-3, 48 h; for TGI: read-out: pTGI (converted); summary of the method: as §1
SF-268 = experiment: Cytotoxicity against human SF268 cells after 48 hrs by SRB assay; details: SF-268, 48 h; for TGI: read-out: pTGI (converted); summary of the method: as §1
MOLT-4 = experiment: Cytotoxicity against human MOLT4 cells after 48 hrs by SRB assay; details: MOLT-4, 48 h; for TGI: read-out: pTGI (converted); summary of the method: as §1
COLO 205 = experiment: Cytotoxicity against human COLO205 cells after 48 hrs by SRB assay; details: COLO 205, 48 h; for TGI: read-out: pTGI (converted); summary of the method: as §3
NCI/ADR-RES = experiment: Cytotoxicity against human NCI/ADR-RES cells after 48 hrs by SRB assay; details: for TGI: read-out: pTGI (converted); summary of the method: as §1
KM12 = experiment: Cytotoxicity against human KM12 cells after 48 hrs by SRB assay; details: KM12, 48 h; for TGI: read-out: pTGI (converted); summary of the method: as §3
HCC 2998 = experiment: Cytotoxicity against human HCC2998 cells after 48 hrs by SRB assay; details: HCC 2998, 48 h; for TGI: read-out: pTGI (converted); summary of the method: as §3
MDA-MB-468 = experiment: Cytotoxicity against human MDA-MB-468 cells after 48 hrs by SRB assay; details: MDA-MB-468, 48 h; for TGI: read-out: pTGI (converted); summary of the method: as §1

## CSC1=Nc2c(c(C)c(-c3ccccc3)n2CCCCl)C2=NC(=O)CN12
RPMI-8226
  GI50: 3.72 µM
  LC50: > 100 µM
  TGI: 66.1 µM
SW-620
  GI50: 4.79 µM
  LC50: > 100 µM
  TGI: 53.7 µM
SK-MEL-2
  GI50: 10.5 µM
  LC50: 74.1 µM
  TGI: 27.5 µM
CAKI-1
  GI50: 4.57 µM
  LC50: > 100 µM
  TGI: 28.2 µM
Malme-3M
  GI50: 8.32 µM
  LC50: 58.9 µM
  TGI: 23.4 µM
OVCAR-8
  GI50: 16.2 µM
  LC50: > 100 µM
  TGI: 72.4 µM
BT-549
  GI50: 4.9 µM
  LC50: > 100 µM
  TGI: 35.5 µM
SN12C
  GI50: 6.31 µM
  LC50: > 100 µM
  TGI: 38.9 µM
UO-31
  GI50: 10.5 µM
  LC50: 77.6 µM
  TGI: 28.8 µM
Hs-578T
  GI50: 6.31 µM
  LC50: > 100 µM
  TGI: 34.7 µM
T47D
  GI50: 2.63 µM
  LC50: 95.5 µM
  TGI: 11 µM
M14
  GI50: 3.31 µM
  LC50: > 100 µM
  TGI: 15.1 µM
OVCAR-5
  GI50: 11.5 µM
  LC50: > 100 µM
  TGI: 38 µM
A549
  GI50: 7.76 µM
  LC50: > 100 µM
  TGI: 66.1 µM
786-0
  GI50: 8.51 µM
  LC50: > 100 µM
  TGI: 61.7 µM
HT-29
  GI50: 3.89 µM
  LC50: > 100 µM
  TGI: 19.5 µM
SK-MEL-28
  GI50: 10.2 µM
  LC50: 63.1 µM
  TGI: 25.1 µM
LOX IMVI
  GI50: 4.17 µM
  LC50: 50.1 µM
  TGI: 17.4 µM
NCI-H322M
  GI50: 9.77 µM
  LC50: 58.9 µM
  TGI: 24.5 µM
OVCAR-3
  GI50: 8.32 µM
  LC50: > 100 µM
  TGI: 36.3 µM
PC-3
  GI50: 8.71 µM
  LC50: > 100 µM
  TGI: > 100 µM
SF-268
  GI50: 8.51 µM
  LC50: > 100 µM
  TGI: 47.9 µM
MOLT-4
  GI50: 3.89 µM
  LC50: > 100 µM
  TGI: > 100 µM
COLO 205
  GI50: 4.17 µM
  LC50: 47.9 µM
  TGI: 15.1 µM
NCI/ADR-RES
  GI50: 4.27 µM
  LC50: > 100 µM
  TGI: > 100 µM
KM12
  GI50: 4.17 µM
  LC50: 81.3 µM
  TGI: 18.6 µM
HCC 2998
  GI50: 4.57 µM
  LC50: 64.6 µM
  TGI: 19.5 µM
MDA-MB-468
  GI50: 3.16 µM
  LC50: 60.3 µM
  TGI: 13.2 µM

## CSC1=Nc2c(c(C)c(-c3ccccc3)n2CCCN2CCCCC2)C2=NC(=O)CC(C)N12 (configuration not stated)
RPMI-8226
  GI50: 0.166 µM
  LC50: 4.27 µM
  TGI: 1.2 µM
SW-620
  GI50: 2.4 µM
  LC50: 32.4 µM
  TGI: 10.5 µM
SK-MEL-2
  GI50: 2.14 µM
  LC50: 20.9 µM
  TGI: 5.25 µM
CAKI-1
  LC50: > 100 µM
  TGI: 18.6 µM
Malme-3M
  GI50: 2.34 µM
  LC50: 53.7 µM
  TGI: 7.24 µM
OVCAR-8
  GI50: 3.72 µM
  LC50: > 100 µM
  TGI: 30.9 µM
BT-549
  GI50: 2.63 µM
  LC50: 85.1 µM
  TGI: 9.55 µM
SN12C
  GI50: 2.29 µM
  LC50: > 100 µM
  TGI: 10.7 µM
UO-31
  GI50: 5.01 µM
  LC50: 75.9 µM
  TGI: 24 µM
Hs-578T
  GI50: 2.29 µM
  LC50: 97.7 µM
  TGI: 7.94 µM
T47D
  GI50: 2 µM
  LC50: > 100 µM
  TGI: 7.59 µM
M14
  GI50: 3.63 µM
  LC50: 64.6 µM
  TGI: 17.4 µM
OVCAR-5
  GI50: 19.1 µM
  LC50: > 100 µM
  TGI: > 100 µM
A549
  GI50: 2.95 µM
  LC50: 79.4 µM
  TGI: 10.7 µM
786-0
  GI50: 3.55 µM
  LC50: > 100 µM
  TGI: 47.9 µM
HT-29
  GI50: 1.62 µM
  LC50: > 100 µM
  TGI: 7.24 µM
SK-MEL-28
  GI50: 2.88 µM
  LC50: 36.3 µM
  TGI: 13.2 µM
LOX IMVI
  GI50: 3.02 µM
  LC50: 35.5 µM
  TGI: 12.9 µM
NCI-H322M
  GI50: 6.17 µM
  LC50: > 100 µM
  TGI: 89.1 µM
OVCAR-3
  GI50: 2.4 µM
  LC50: 53.7 µM
  TGI: 8.51 µM
PC-3
  GI50: 1.38 µM
  LC50: 9.12 µM
  TGI: 3.55 µM
SF-268
  GI50: 3.39 µM
  LC50: 45.7 µM
  TGI: 14.1 µM
MOLT-4
  GI50: 2 µM
  LC50: 20.4 µM
  TGI: 5.13 µM
COLO 205
  GI50: 1.26 µM
  LC50: 5.01 µM
  TGI: 2.51 µM
NCI/ADR-RES
  GI50: 17 µM
  LC50: > 100 µM
  TGI: 74.1 µM
KM12
  GI50: 3.16 µM
  LC50: 33.9 µM
  TGI: 11 µM
HCC 2998
  GI50: 3.24 µM
  LC50: 61.7 µM
  TGI: 16.2 µM
MDA-MB-468
  GI50: 2.69 µM
  LC50: > 100 µM
  TGI: 10 µM
